{"source": "ChEMBL document CHEMBL1141258", "about": "“Prismatomerin, a new iridoid from Prismatomeris tetrandra. Structure elucidation, determination of absolute configuration, and cytotoxicity” (J Nat Prod, 2007)", "format_in_all_cases": "functional", "key": {"U-251": {"tested_on": "U-251", "experiment": "Growth inhibition of human U251 cells after 48 hrs by SRB assay", "details": "U-251, 48 h", "in_short": "(§1)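 Run at NCI in the 60-human-tumor-cell-line anticancer screen. Each compound was tested at a minimum of five concentrations at 10-fold dilutions.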"}, "KM12": {"tested_on": "KM12", "experiment": "Growth inhibition of human KM12 cells after 48 hrs by SRB assay", "details": "KM12, 48 h", "in_short": "as §1"}, "Hs-578T": {"tested_on": "Hs-578T", "experiment": "Growth inhibition of human HS578T cells after 48 hrs by SRB assay", "in_short": "(§2)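 NCI 60 human tumour cell line in vitro anticancer screen, run at NCI. Compound tested at a minimum of five concentrations in 10-fold dilutions per cell line.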"}, "HL-60": {"tested_on": "HL-60", "experiment": "Growth inhibition of human HL60 cells after 48 hrs by SRB assay", "details": "HL-60, 48 h", "in_short": "as §2"}, "Malme-3M": {"tested_on": "Malme-3M", "experiment": "Growth inhibition of human MALME-3M cells after 48 hrs by SRB assay", "in_short": "as §2"}, "MOLT-4": {"tested_on": "MOLT-4", "experiment": "Growth inhibition of human MOLT4 cells after 48 hrs by SRB assay", "details": "MOLT-4, 48 h", "in_short": "as §1"}, "[1]": {"experiment": "(§3) Growth inhibition of human […] cells after 48 hrs by SRB assay", "in_short": "as §1"}, "MDA-MB235": {"tested_on": "MDA-MB235", "experiment": "as §3", "in_short": "as §1"}, "EKVX": {"tested_on": "EKVX", "experiment": "Growth inhibition of human EKVX cells after 48 hrs by SRB assay", "in_short": "as §2"}, "UO-31": {"tested_on": "UO-31", "experiment": "Growth inhibition of human UO31 cells after 48 hrs by SRB assay", "details": "UO-31, 48 h", "in_short": "as §2"}, "CCRF-CEM": {"tested_on": "CCRF-CEM", "experiment": "Growth inhibition of human CCRF-CEM cells after 48 hrs by SRB assay", "in_short": "as §2"}, "NCI-H460": {"tested_on": "NCI-H460", "experiment": "Growth inhibition of human NCI-H460 cells after 48 hrs by SRB assay", "details": "NCI-H460, 48 h", "in_short": "as §2"}, "NCI-H23": {"tested_on": "NCI-H23", "experiment": "Growth inhibition of human NCIH23 cells after 48 hrs by SRB assay", "details": "NCI-H23, 48 h", "in_short": "as §2"}, "OVCAR-5": {"tested_on": "OVCAR-5", "experiment": "Growth inhibition of human OVACAR5 cells after 48 hrs by SRB assay", "details": "OVCAR-5, 48 h", "in_short": "as §1"}, "SF-268": {"tested_on": "SF-268", "experiment": "Growth inhibition of human SF268 cells after 48 hrs by SRB assay", "details": "SF-268, 48 h", "in_short": "as §1"}, "[2]": {"experiment": "Growth inhibition of human […] cells after 48 hrs by SRB assay", "in_short": "as §1"}, "SK-OV-3": {"tested_on": "SK-OV-3", "experiment": "Growth inhibition of human SK-OV3 cells after 48 hrs by SRB assay", "details": "SK-OV-3, 48 h", "in_short": "as §1"}, "T47D": {"tested_on": "T47D", "experiment": "Growth inhibition of human T47D cells after 48 hrs by SRB assay", "in_short": "as §2"}, "OVCAR-8": {"tested_on": "OVCAR-8", "experiment": "Growth inhibition of human OVACAR8 cells after 48 hrs by SRB assay", "details": "OVCAR-8, 48 h", "in_short": "as §1"}, "UACC-62": {"tested_on": "UACC-62", "experiment": "Growth inhibition of human UACC62 cells after 48 hrs by SRB assay", "details": "UACC-62, 48 h", "in_short": "as §2"}, "[3]": {"details": "read-out: Log LC50 (the source's name) (converted)"}}, "note": "Calls of active or inactive are those of the source. No cut-off for these calls is given here."}
{"smiles": "COC(=O)C1=CO[C@@H]2O[C@H]3/C(=C\\c4ccc(O)cc4)C(=O)O[C@]34C=C[C@H]1[C@H]24", "note": "[PRISMATOMERIN]", "values": [{"measurement": "CC50", "setting": "U-251; [3]", "value": 60300, "unit": "nM"}, {"measurement": "TGI", "setting": "U-251; read-out: Log TGI (converted)", "value": 955, "unit": "nM"}, {"measurement": "GI50", "setting": "KM12", "value": 302, "unit": "nM"}, {"measurement": "CC50", "setting": "KM12; [3]", "value": "> 100000", "unit": "nM"}, {"measurement": "TGI", "setting": "KM12; read-out: Log TGI (converted)", "value": 1510, "unit": "nM"}, {"measurement": "GI50", "setting": "Hs-578T", "value": 257, "unit": "nM"}, {"measurement": "CC50", "setting": "Hs-578T; [3]", "value": "> 100000", "unit": "nM"}, {"measurement": "GI50", "setting": "HL-60", "value": "< 10", "unit": "nM"}, {"measurement": "CC50", "setting": "HL-60; [3]", "value": "> 100000", "unit": "nM"}, {"measurement": "GI50", "setting": "Malme-3M", "value": 135, "unit": "nM"}, {"measurement": "CC50", "setting": "Malme-3M; [3]", "value": 4680, "unit": "nM"}, {"measurement": "GI50", "setting": "MOLT-4", "value": "< 10", "unit": "nM"}, {"measurement": "GI50", "setting": "[1]", "value": 200, "unit": "nM"}, {"measurement": "Activity", "setting": "MDA-MB235", "value": "inactive"}, {"measurement": "GI50", "setting": "EKVX", "value": 355, "unit": "nM"}, {"measurement": "CC50", "setting": "EKVX; [3]", "value": 40700, "unit": "nM"}, {"measurement": "GI50", "setting": "UO-31", "value": 120, "unit": "nM"}, {"measurement": "CC50", "setting": "UO-31; [3]", "value": 813, "unit": "nM"}, {"measurement": "GI50", "setting": "CCRF-CEM", "value": 38, "unit": "nM"}, {"measurement": "CC50", "setting": "CCRF-CEM; [3]", "value": "> 100000", "unit": "nM"}, {"measurement": "GI50", "setting": "NCI-H460", "value": 240, "unit": "nM"}, {"measurement": "CC50", "setting": "NCI-H460; [3]", "value": "> 100000", "unit": "nM"}, {"measurement": "GI50", "setting": "NCI-H23", "value": 186, "unit": "nM"}, {"measurement": "CC50", "setting": "NCI-H23; [3]", "value": 933, "unit": "nM"}, {"measurement": "GI50", "setting": "OVCAR-5", "value": 257, "unit": "nM"}, {"measurement": "CC50", "setting": "OVCAR-5; [3]", "value": 813, "unit": "nM"}, {"measurement": "TGI", "setting": "OVCAR-5; read-out: Log TGI (converted)", "value": 407, "unit": "nM"}, {"measurement": "GI50", "setting": "SF-268", "value": 263, "unit": "nM"}, {"measurement": "CC50", "setting": "SF-268; [3]", "value": 63100, "unit": "nM"}, {"measurement": "TGI", "setting": "SF-268; read-out: Log TGI (converted)", "value": 759, "unit": "nM"}, {"measurement": "GI50", "setting": "[2]", "value": 1950, "unit": "nM"}, {"measurement": "CC50", "setting": "[2]; [3]", "value": 24500, "unit": "nM"}, {"measurement": "TGI", "setting": "[2]; read-out: Log TGI (converted)", "value": 5370, "unit": "nM"}, {"measurement": "GI50", "setting": "SK-OV-3", "value": 912, "unit": "nM"}, {"measurement": "CC50", "setting": "SK-OV-3; [3]", "value": "> 100000", "unit": "nM"}, {"measurement": "TGI", "setting": "SK-OV-3; read-out: Log TGI (converted)", "value": 3160, "unit": "nM"}, {"measurement": "GI50", "setting": "T47D", "value": 380, "unit": "nM"}, {"measurement": "CC50", "setting": "T47D; [3]", "value": 3890, "unit": "nM"}, {"measurement": "GI50", "setting": "OVCAR-8", "value": 174, "unit": "nM"}, {"measurement": "CC50", "setting": "OVCAR-8; [3]", "value": 2240, "unit": "nM"}, {"measurement": "TGI", "setting": "OVCAR-8; read-out: Log TGI (converted)", "value": 501, "unit": "nM"}, {"measurement": "GI50", "setting": "UACC-62", "value": 437, "unit": "nM"}, {"measurement": "CC50", "setting": "UACC-62; [3]", "value": 575, "unit": "nM"}]}
